# Assay results published in PubChem BioAssay AID504383 (The Scripps Research Institute Molecular Screening Center, 2011).
# About 1,200 (48%) of roughly 2,500 compounds were called active. So high a share suggests a set chosen from earlier hits. The list shows a part of the results. Values without a mark were called inactive.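 The calls were made as follows: active = mean activation above the low control average plus 3 SD, as set in the primary screen (cut at about 12% in these data); inactive = the rest.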
# Target: Troponin I, cardiac muscle (Homo sapiens) + Troponin T, cardiac muscle (Homo sapiens) + Troponin C, slow skeletal and cardiac muscles (Homo sapiens) (UniProt P19429+P45379+P63316)
# Test: calcium sensitizers of cardiac thin filaments – biochemical, IANBD-TnC fluorescence, triplicate, confirmation (AID 504383);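 also: 0% = DMSO at 0.472 mM calcium and 100% = DMSO at 2.9 mM calcium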
# Conditions: IANBD-labeled cardiac RTF, Ca2+ sensitivity fluorescence; at 7.2 µM; active compounds read high; scaled from EC20 to saturating calcium; tested at EC20 calcium, 0.472 mM
# Procedure, shortened: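 material = labelled regulated thin filaments | probe or stimulus = Ca2+ 0.472 mM, EC20 level | dosing = single nominal compound dose of 7.2 µM | schedule = 15 min at 25 °C | signal = fluorescence intensity of labelled filaments | evaluation = fluorescence gain scaled between EC20 and EC100 calcium controls | benchmarks = low control EC20 calcium, high control EC100 calcium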
row,Compound,activation
1,CCn1c(O)c(/C=N/N=C/c2ccc(OC)cc2)c2cc(C3=NNC(=O)CC3)ccc21,20.9% (active)
2,COc1cc(/C=C(/C#N)C(=O)NCCCc2ccccc2)ccc1OCC(=O)O,11.5%
3,COCc1cc(=O)[nH]c2cc(NC(=O)C(C)(C)CCl)c(C)cc12,4.59%
4,CCN(CC)c1ccc(/C=C(/C#N)C(=O)NC(C)C)o1,9.75%
5,COc1ccc(Nc2nc3ccc(C)cc3cc2C#N)c(OC)c1,3.9%
6,Cc1cc2nc3c(=O)n(C4CCCCC4)c(=O)[nH]c3nc2cc1N,17.8% (active)
7,O=C(O)c1cccc2c1-c1c(cccc1[N+](=O)[O-])C2,1890% (active)
8,COc1ccccc1NS(=O)(=O)c1cc(NC(=O)c2cc3ccccc3oc2=O)ccc1C,72.6% (active)
9,COc1ccc(C2c3ccc(O)cc3Oc3ncn(Cc4ccco4)c(=N)c32)cc1 (configuration not stated),15.9% (active)
10,CN1CCC(N(CCc2ccccc2)C(=O)CCC(=O)O)CC1,146% (active)
11,Cc1ccnc2nc(C(=O)OCC(=O)NCCc3ccccc3)nn12,28.6% (active)
12,CCOC(=O)Cn1c(=O)c(-c2cc(Br)ccc2N)nc2ccccc21,16.6% (active)
13,O=C(COc1ccc(Cl)cc1)NCc1ccccc1,10.9%
14,Cc1noc(/C=C/c2ccc(-c3ccccc3Cl)o2)c1[N+](=O)[O-],-1.31%
15,CCOC(=O)c1[nH]c2ccc(OCC)cc2c1CCCN1C(=O)c2ccccc2C1=O,156% (active)
16,O=C(NCc1nnc(SCC(=O)N2CCCCCC2)o1)c1ccco1,28.5% (active)
17,O=c1c(/C=C(\O)c2ccc(F)cc2)nc2ccccc2n1-c1ccccc1,6.91%
18,COc1cc(/C=N/NC(=O)c2cc(-c3ccccc3Cl)nc3ccccc23)cc(OC)c1O,15.8% (active)
19,COc1ccc(C2OC34CCCCC3C(C#N)(C#N)C2(C#N)C(=N)O4)cc1 (configuration not stated),5.98%
20,CCOc1ccccc1C1C(C#N)=C(N)SC(N)=C1C#N,5.25%
21,Cc1ccc(NC(=O)C(C)Sc2nnc(C)n2C2CC2)cc1S(=O)(=O)N1CCOCC1 (configuration not stated),7.55%
22,COc1ccc(C2c3ccc(O)cc3Oc3ncn(Cc4ccccc4)c(=N)c32)cc1OC (configuration not stated),2.66%
23,N#C/C(=C(/O)COC(=O)COc1ccc(Cl)cc1)c1nc2ccccc2[nH]1,13.2% (active)
24,Cc1ccc2c(CN3CCCc4ccccc43)cc(=O)oc2c1C,-0.53%
25,CN(C)c1ccc(/C=C2\SC(N3CCCCC3)=NC2=O)cc1,1160% (active)

row,Compound,activation
1,CCOc1cc(/C=C(\C#N)c2nc(-c3cccs3)c(NC(C)=O)s2)ccc1O,0.64%
2,CN(C)c1ccc(/C=C/c2nc3ccccc3c(=O)n2-c2ccc(C(=O)O)cc2)cc1,2.26%
3,Cc1cc(C=O)c(C)n1-c1ccc(Oc2ccc([N+](=O)[O-])cn2)cc1,4.85%
4,CC(C)c1ccc(/C=C2\Oc3c(ccc(O)c3CN3CCN(C)CC3)C2=O)cc1,7.76%
5,O=c1nc2c(O)cccn2c2c1c(=O)[nH]c1ccccc12,11.7% (active)
6,Cc1ccc(OCc2ccc(C(=O)O)o2)cc1C,4.06%
7,O=C(O)c1cccc([N+](=O)[O-])c1C(=O)Nc1cccc2ccccc12,14.4% (active)
8,CCN(CC)c1ccc2c(Cl)c(Br)c(=O)oc2c1,8.56%
9,CN1C(=O)NC(c2ccccc2[N+](=O)[O-])C2=C1CCCC2=O (configuration not stated),14.6% (active)
10,Cc1cc(C)nc(NS(=O)(=O)c2ccc(NC(=O)CSc3nc4ccccc4[nH]3)cc2)n1,8.08%
11,O=C(Nc1ccc(Cl)cn1)C1COc2ccccc2O1 (configuration not stated),54.7% (active)
12,CCN1CC=C2C(C#N)=C(N)C(C#N)(C#N)C(c3cc(Cl)ccc3Cl)C2C1 (configuration not stated),253% (active)
13,Cn1cccc1/C=C1\CCC/C(=C\c2cccn2C)C1=O,15.9% (active)
14,CC(C)C12CN(C(=O)c3ccccc3[N+](=O)[O-])CC(C(C)C)(CN(C(=O)c3ccccc3[N+](=O)[O-])C1)C2=O,6.99%
15,Cc1cc(C)n2nc(C(=O)N3CCCC(Nc4ccc(C(C)C)cc4)C3)cc2n1 (configuration not stated),11.9% (active)
16,CC1CN(c2ccc(NS(=O)(=O)c3ccccc3)cc2C(=O)O)CC(C)O1 (configuration not stated),98.7% (active)
17,O=C(Nc1nc(-c2nc3ccccc3s2)cs1)C1COc2ccccc2O1 (configuration not stated),43.4% (active)
18,Clc1ccc(-c2cn3nc4c(nc3n2)CCCC4)cc1,9.46%
19,C[n+]1cc(C(=O)N2CCCCC2)ccc1/C=C/c1c[nH]c2ccccc12,8.02%
20,CC1(C)CC(=O)C2=C(C1)OC(N)=C(C#N)[C@@H]2c1ccccc1[N+](=O)[O-],22% (active)
21,Brc1ccc(C2=CC(c3cccs3)n3ncnc3N2)cc1 (configuration not stated),8.78%
22,Cc1nnc(SCC(=O)NC(C)(C)C)n1C1CCCCC1,45% (active)
23,Nc1c(C(=O)c2ccc(Cl)cc2)sc2nsc(SCCN3CCOCC3)c12,12.7% (active)
24,CC(=O)Nc1ccc(Nc2cc(N(C)C)c3nonc3c2[N+](=O)[O-])cc1,99.2% (active)
25,COc1ccc(NC(=O)CCN2CCCC2)c(OC)c1,80.7% (active)

row,Compound,activation
1,CCN1CC=C2C(C1)C(c1ccc(Cl)s1)C(C#N)=C(N)C2(C#N)C#N (configuration not stated),19.5% (active)
2,CN1C(=O)/C(=C/C=C2\SCCN2C)OC1=S,31.5% (active)
3,Cc1cccc(NC(=O)CN2C(=O)N/C(=C/c3ccc(C)s3)C2=O)c1,12.8% (active)
4,COc1ccc(COc2cc(-c3cccc(OC)c3)nc3ccc(NC(=O)c4ccc(C)cc4)cc23)cc1,1.71%
5,CN(C)/C=C1\SC(=S)N(c2ccc(Br)cc2)C1=O,75.9% (active)
6,CCOC(=O)/C(=C/C=C1\Sc2cc(OCC)c(OCC)cc2N1CC)C(C)=O,40% (active)
7,O=C(NCC(=O)N(CC1CCCO1)C1(C(=O)NC2CCCCC2)CCCCC1)c1ccccc1 (configuration not stated),8.78%
8,N#C/C(=C\c1ccccn1)c1nc2ccccc2s1,14.5% (active)
9,COC(=O)[C@@]1(Cc2ccc(OC)cc2)[C@@H]2C(=CC(=O)[C@H]2CC(=O)C(=O)N2CCCC2)CN1C(=O)c1ccccc1,36% (active)
10,Nc1ccc(CCNc2ncnc3c2ncn3[C@@H]2O[C@H](CO)[C@@H](O)[C@H]2O)cc1,7.47%
11,CCN(CC(=O)Nc1ccccc1C(F)(F)F)C(=O)c1ccc(-n2nc(C)c(CCC(=O)OC)c2C)cc1,29.8% (active)
12,CN1CCc2c(sc3nc(SCC(N)=O)n(-c4ccccc4)c(=O)c23)C1,3.18%
13,CN(/N=C/c1ccc(N(C)C)cc1)C1=NS(=O)(=O)c2ccccc21,32.9% (active)
14,CCOc1ccc(NC(=O)/C(C#N)=C/c2ccc(N3CCCC3)c(C)c2)cc1,2.19%
15,COC(=O)CCCNC(=O)CCc1nnc(-c2ccc(-c3ccccc3)cc2)o1,10.8%
16,COc1ccc(/C=C2\Oc3cc(OCC(=O)N4CCC(C(=O)O)CC4)ccc3C2=O)c(OC)c1,249% (active)
17,COc1ccc(NC(C)=O)cc1NC(=O)C1CCCN1C(=O)c1cccs1 (configuration not stated),6.06%
18,O=c1cc(CN2CCCc3ccccc32)nc2sccn12,5.39%
19,COCCNC(=O)C(c1ccc(C)o1)N(Cc1ccc(F)cc1)C(=O)Cn1nnc2ccccc21 (configuration not stated),4.47%
20,CCN(CC)c1ccc2cc(-c3nc(-c4cc5ccccc5oc4=O)cs3)c(=O)oc2c1,12% (active)
21,Cn1cc(/C=C2\SC(=S)N(NC(=O)c3ccccc3)C2=O)c2ccccc21,40.9% (active)
22,CSCCC(NC(=O)c1ccccc1Cl)C(=O)N1CCC1 (configuration not stated),3.34%
23,C=CCOc1ccccc1CNc1cccc(F)c1,7.46%
24,Cc1ccc(NC(=O)COC(=O)/C=C/c2c(C)nn(-c3ccc(F)cc3)c2Cl)cc1F,8%
25,Cc1c(C(=O)NCc2ccc3c(c2)cc(C)n3C)cccc1[N+](=O)[O-],8.1%

row,Compound,activation
1,CC(=O)Nc1cccc(NC(=O)CSc2nnc(Cc3cccn3C)n2CCc2ccccc2)c1,2.51%
2,O=C(NCCN1CCOCC1)c1ccc(CS(=O)(=O)c2c(Cl)cccc2Cl)o1,7.99%
3,Cc1c2ccccc2nc2c(F)c(NCCO)c(F)c(F)c12,159% (active)
4,CN1/C(=C\C(=O)c2ccco2)C(C)(C)c2ccccc21,7.09%
5,CCCCCCc1cc2cc(-c3nnc(-c4ccccc4)o3)c(=O)oc2cc1O,4.49%
6,CN1C(=CC=C2C=C(I)C(=O)C(I)=C2)C(C)(C)c2ccccc21,4.78%
7,C[C@@H](C(=O)N1CCNCC1)n1cc(CCCN=C(N)N)nn1,107% (active)
8,CCOC(=O)C1(Cc2cccc(OC)c2)CCCN(Cc2nccn2CC)C1 (configuration not stated),6.61%
9,CCOc1ccccc1C=NNC(=O)CCCCC(=O)NN=Cc1ccccc1OCC,6.22%
10,O=C1CCC/C(=N/NC(=O)c2sc3ccccc3c2Cl)C1,7.01%
11,Cc1[nH]nc2c1C(c1cc(Br)cs1)C(C#N)=C(N)O2 (configuration not stated),1.18%
12,CCCCCCn1c(=O)[nH]c2nc3cc(N)c(C)cc3nc2c1=O,158% (active)
13,CC(=O)Nc1ccc(NC(=O)C(C)OC(=O)/C(C#N)=C/c2ccc(N(C)C)cc2)cc1 (configuration not stated),17% (active)
14,Cc1cccc(CSc2ccc(-c3ccco3)nn2)c1,-0.44%
15,CCOC(=O)CC(=O)CSc1nc(-c2ccc3c(c2)OCO3)cc(C(F)(F)F)c1C#N,13.6% (active)
16,CCOC(=O)C1=C(C)NC(=O)/C1=C\N(C)C,3.21%
17,CC(C)CNC(=S)NC(=O)c1ccccc1Cl,106% (active)
18,Cc1cc([N+](=O)[O-])ccc1-c1ccc(/C=N/NC(=O)c2ccc(Br)o2)o1,7.92%
19,COc1ccc(-c2nnc(-c3cccnc3)o2)cc1,48.2% (active)
20,COc1ccc(C(=O)Nn2cnc3scc(-c4cccs4)c3c2=O)c(O)c1,29.8% (active)
21,O=C(O)c1cc(-c2ccc(/C=C3/SC(=S)N(Cc4ccccc4)C3=O)o2)ccc1Cl,5.81%
22,CCN=C(NC#N)SCc1c(F)cccc1Cl,11.4%
